According to ChEMBL document CHEMBL1687719, “Absence of CD4+ T lymphocytes, CD8+ T lymphocytes, or B lymphocytes has different effects on the efficacy of posaconazole and benznidazole in treatment of experimental acute Trypanosoma cruzi infection” (2009):
Activity calls are given as the source filed them. No cut-off for these calls is given here.

How the values were obtained:
Trypanosoma cruzi [1] = experiment: Antitrypanosomal activity against Trypanosoma cruzi Y infected in CD4+ T-lymphocyte knockout C57BL/6 mouse assessed as occurrence of subpatent parasitemia level in mouse at 100 mg/kg/day, po administered once daily for 20 consecutive days measured 4 to 24 days post infection; format: functional, organism-based
How it was run: (§1)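 Ip infection was 5,000 Y-strain blood trypomastigotes. Oral dosing at 100 mg/kg/day, once daily in gum arabic water, ran from 4 dpi for 20 days. Parasitemia was read by microscopy of fresh tail blood, daily from 4–16 dpi, then every other day to 60 dpi. Reactivation was scored as patent parasitemia returning after treatment ended.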

Trypanosoma cruzi [2] = experiment: Antitrypanosomal activity against Trypanosoma cruzi Y infected in CD4+ T-lymphocyte knockout C57BL/6 mouse assessed as occurrence of subpatent parasitemia level in mouse at 20 mg/kg/day, po administered twice daily for 20 consecutive days measured 4 to 24 days post infection; format: functional, organism-based
How it was run: (§2)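 Ip infection was 5,000 Y-strain blood trypomastigotes. From 4 dpi mice got 20 mg/kg/day orally in two daily doses (2% methylcellulose/0.5% Tween 80) for 20 days. Fresh tail blood was examined microscopically, daily from 4–16 dpi and every other day to 60 dpi. Reactivation was scored as return of patent parasitemia after treatment. Parasitemia curves were compared by Mann-Whitney.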

Trypanosoma cruzi [3] = experiment: Antitrypanosomal activity against Trypanosoma cruzi Y infected in CD4+ T-lymphocyte knockout C57BL/6 mouse assessed as reactivation of parasite in mouse at 20 mg/kg/day, po administered twice daily for 20 consecutive days measured 60 days post infection; format: functional, organism-based; how it was run: as §2
Trypanosoma cruzi [4] = experiment: Antitrypanosomal activity against Trypanosoma cruzi Y infected in B-lymphocyte knockout C57BL/6 mouse assessed as number of mouse with reactivation of infection at 100 mg/kg/day, po administered once daily for 20 consecutive days measured 22 days post infection; format: functional, organism-based; how it was run: as §1
Trypanosoma cruzi [5] = experiment: Antitrypanosomal activity against Trypanosoma cruzi Y infected in CD4+ T-lymphocyte knockout C57BL/6 mouse assessed as reactivation of parasite in mouse at 100 mg/kg/day, po administered once daily for 20 consecutive days measured 60 days post infection; format: functional, organism-based; how it was run: as §1
Trypanosoma cruzi [6] = experiment: Antitrypanosomal activity against Trypanosoma cruzi Y infected in B-lymphocyte knockout C57BL/6 mouse assessed as mean survival time at 100 mg/kg/day, po administered once daily for 20 consecutive days measured 60 days post infection; format: functional
How it was run: (§3)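 Mice were infected ip with 5,000 blood trypomastigotes of the Y strain, kept by serial passage in Swiss-Webster mice. From 4 dpi they got 100 mg/kg/day orally once daily for 20 consecutive days, dissolved in water with gum arabic. Survival was followed to 60 dpi, with mean survival time and survival rate taken. Untreated and vehicle-treated infected mice served as controls. Rates compared by chi-square with Bonferroni.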

Trypanosoma cruzi [7] = experiment: Antitrypanosomal activity against Trypanosoma cruzi Y infected in CD8+ T-lymphocyte knockout C57BL/6 mouse assessed as occurrence of subpatent level of parasitemia at 20 mg/kg/day, po administered twice daily for 20 consecutive days measured 60 days post infection; format: functional, organism-based; how it was run: as §2
Trypanosoma cruzi [8] = experiment: Antitrypanosomal activity against Trypanosoma cruzi Y infected in B-lymphocyte knockout C57BL/6 mouse assessed as increase in survival of mouse at 100 mg/kg/day, po administered once daily for 20 consecutive days measured 60 days post infection; format: functional; settings: 1440 h; how it was run: as §3
Trypanosoma cruzi [9] = experiment: Antitrypanosomal activity against Trypanosoma cruzi Y infected in CD4+ T-lymphocyte knockout C57BL/6 mouse assessed as increase in survival of mouse at 100 mg/kg/day, po administered once daily for 20 consecutive days measured 60 days post infection; format: functional; settings: 1440 h; how it was run: as §3
Trypanosoma cruzi [10] = experiment: Antitrypanosomal activity against Trypanosoma cruzi Y infected in CD8+ T-lymphocyte knockout C57BL/6 mouse assessed as cure rate in mouse at 100 mg/kg/day, po administered once daily for 20 consecutive days measured 60 days post infection; format: functional
How it was run: (§4)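 Mice infected ip with 5,000 blood trypomastigotes (Y strain kept by serial passage in Swiss-Webster mice). Oral dosing started day 4 post-infection and ran 20 consecutive days, drug dissolved in water with gum arabic. Fresh tail blood was examined microscopically daily days 4–16, then every other day to day 60. Parasitemia-negative mice were bled at day 60 by orbital sinus, 0.5 ml into two tubes of LIT medium, 28°C for 30–60 days, then examined microscopically. Cure meant negative fresh blood plus negative hemoculture. Rates were compared by chi-square with Bonferroni.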

Trypanosoma cruzi [11] = experiment: Antitrypanosomal activity against Trypanosoma cruzi Y infected in C57BL/6 mouse assessed as increase in survival of mouse at 100 mg/kg/day, po administered once daily for 20 consecutive days measured 60 days post infection; format: functional; settings: 1440 h; how it was run: as §3
Trypanosoma cruzi [12] = experiment: Antitrypanosomal activity against Trypanosoma cruzi Y infected in CD4+ T-lymphocyte knockout C57BL/6 mouse assessed as reactivation of parasite in mouse at 100 mg/kg/day, po administered once daily for 20 consecutive days measured 11 days post infection; format: functional, organism-based; how it was run: as §1
Trypanosoma cruzi [13] = experiment: Antitrypanosomal activity against Trypanosoma cruzi Y infected in CD8+ T-lymphocyte knockout C57BL/6 mouse assessed as occurrence of subpatent level of parasitemia at 100 mg/kg/day, po administered once daily for 20 consecutive days measured 60 days post infection; format: functional, organism-based; how it was run: as §1
Trypanosoma cruzi [14] = experiment: Antitrypanosomal activity against Trypanosoma cruzi Y infected in B-lymphocyte knockout C57BL/6 mouse assessed as cure rate in mouse at 100 mg/kg/day, po administered once daily for 20 consecutive days measured 60 days post infection; format: functional; how it was run: as §4
Trypanosoma cruzi [15] = experiment: Antitrypanosomal activity against Trypanosoma cruzi Y infected in CD8+ T-lymphocyte knockout C57BL/6 mouse assessed as mean survival time at 100 mg/kg/day, po administered once daily for 20 consecutive days measured 60 days post infection; format: functional; how it was run: as §3
Trypanosoma cruzi [16] = experiment: Antitrypanosomal activity against Trypanosoma cruzi Y infected in C57BL/6 mouse assessed as cure rate in mouse at 100 mg/kg/day, po administered once daily for 20 consecutive days measured 60 days post infection; format: functional; how it was run: as §4
Trypanosoma cruzi [17] = experiment: Antitrypanosomal activity against Trypanosoma cruzi Y infected in C57BL/6 mouse assessed as mean survival time at 100 mg/kg/day, po administered once daily for 20 consecutive days measured 60 days post infection; format: functional; how it was run: as §3
Trypanosoma cruzi [18] = experiment: Antitrypanosomal activity against Trypanosoma cruzi Y infected in CD8+ T-lymphocyte knockout C57BL/6 mouse assessed as number of mouse with reactivated parasite at 100 mg/kg/day, po administered once daily for 20 consecutive days measured 60 days post infection; format: functional
How it was run: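 Mice infected ip with 5,000 Y-strain blood trypomastigotes. From day 4 they were given drug orally in water with gum arabic for 20 days. Reactivation was scored as reappearance of circulating parasites after treatment ended, seen by microscopy of fresh tail blood. Sampling was daily from day 4 to 16 and then every other day up to day 60.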

Trypanosoma cruzi [19] = experiment: Antitrypanosomal activity against Trypanosoma cruzi Y infected in CD8+ T-lymphocyte knockout C57BL/6 mouse assessed as occurrence of low level of circulating parasites at 100 mg/kg/day, po administered once daily for 20 consecutive days measured 15 days after the end of treatment
Trypanosoma cruzi [20] = experiment: Antitrypanosomal activity against Trypanosoma cruzi Y infected in CD4+ T-lymphocyte knockout C57BL/6 mouse assessed as cure rate in mouse at 100 mg/kg/day, po administered once daily for 20 consecutive days measured 60 days post infection; format: functional; how it was run: as §4
Trypanosoma cruzi [21] = experiment: Antitrypanosomal activity against Trypanosoma cruzi Y infected in CD4+ T-lymphocyte knockout C57BL/6 mouse assessed as mean survival time at 100 mg/kg/day, po administered once daily for 20 consecutive days measured 60 days post infection; format: functional; how it was run: as §3
Trypanosoma cruzi [22] = experiment: Antitrypanosomal activity against Trypanosoma cruzi Y infected in CD8+ T-lymphocyte knockout C57BL/6 mouse assessed as increase in survival of mouse at 100 mg/kg/day, po administered once daily for 20 consecutive days measured 60 days post infection; format: functional; settings: 1440 h; how it was run: as §3

## O=C(Cn1ccnc1[N+](=O)[O-])NCc1ccccc1 [BENZNIDAZOLE]
Trypanosoma cruzi [1]
  Activity: Active
Trypanosoma cruzi [2]
  Activity: Active
Trypanosoma cruzi [3]
  Activity: inactive
Trypanosoma cruzi [4]
  Activity: inactive
Trypanosoma cruzi [5]
  Activity: inactive
Trypanosoma cruzi [6]
  MST: 59.3 days
Trypanosoma cruzi [7]
  Activity: Active
Trypanosoma cruzi [8]
  survival at 100 mg/kg/day: 67%
Trypanosoma cruzi [9]
  survival at 100 mg/kg/day: 6%
Trypanosoma cruzi [10]
  Activity: 66%
Trypanosoma cruzi [11]
  survival at 100 mg/kg/day: 100%
Trypanosoma cruzi [12]
  Activity: inactive
Trypanosoma cruzi [13]
  Activity: Active
Trypanosoma cruzi [14]
  Activity: 22%
Trypanosoma cruzi [15]
  MST: 58.8 days
Trypanosoma cruzi [16]
  Activity: 86%
Trypanosoma cruzi [17]
  MST: >60 days
Trypanosoma cruzi [18]
  Activity: 22%
Trypanosoma cruzi [19]
  Activity: Active
Trypanosoma cruzi [20]
  Activity: 0%
Trypanosoma cruzi [21]
  MST: 53.7 days
Trypanosoma cruzi [22]
  survival at 100 mg/kg/day: 86%
